# Test results from publication PMC2494688 (Diabetes, 2008).
# Assays:
# [1] = test system: islets from GPR40−/− mice; assay: Static GDIS assay, 1-h incubation, GPR40−/− islets; type: cell-based, mouse; settings: 200 μmol/l, 16 mmol/l glucose, n = 6, P > 0.05
# How it was run: (§1)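 Islets isolated by collagenase digestion and Ficoll gradient, cultured overnight in RPMI-1640 with 11 mmol/l glucose. Preincubated 30 min in KRB (0.2% BSA) with 2 mmol/l glucose. One islet/well incubated 60 min at 2 or 16 mmol/l glucose, ± 200 μmol/l oleate or palmitate or 10 μmol/l test compound; DMSO vehicle. Insulin by ultrasensitive rat insulin ELISA. Two experiments, six replicates in total. Wild-type islets also tested across a compound concentration series at 16 mmol/l glucose (three experiments).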
# [2] = test system: islets from wild-type mice; assay: Static GDIS assay, 1-h incubation, wild-type islets; type: cell-based, mouse; settings: 200 μmol/l, 16 mmol/l glucose, n = 6
# How it was run: as §1
# wild-type C57BL/6 mice = assay: IPGTT in wild-type lean mice; type: in vivo, mouse; settings: 0.0025 mg/kg, positive control
# How it was run: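 Lean male C57BL/6N mice fasted 5–6 h, dosed orally with compound (1–100 mg/kg) or 0.25% methylcellulose vehicle (10 ml/kg) 60 min before 2 g/kg i.p. dextrose. Tail glucose sampled to 60 min. Percent inhibition derived from the 0–60 min AUC minus the vehicle/water group AUC. Plasma compound measured by LC-MS/MS at 60 min of IPGTT (2 h post-dose).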
# human GPR40 = human GPR40 (Homo sapiens, UniProt O14842); type: cell-based; settings: CHO cells, in words
# Chain of human GPR40 (O14842 whole entry): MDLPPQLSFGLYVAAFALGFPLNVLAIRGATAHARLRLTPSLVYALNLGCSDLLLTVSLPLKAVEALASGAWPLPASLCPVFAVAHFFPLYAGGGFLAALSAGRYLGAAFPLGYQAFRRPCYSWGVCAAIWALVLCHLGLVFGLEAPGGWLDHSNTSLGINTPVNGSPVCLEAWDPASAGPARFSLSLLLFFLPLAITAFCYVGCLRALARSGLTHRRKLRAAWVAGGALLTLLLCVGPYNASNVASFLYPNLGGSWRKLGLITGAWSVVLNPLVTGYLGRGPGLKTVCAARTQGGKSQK
# How it was run: (§2)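 GPR40 stably expressed in CHO cells carrying NFAT β-lactamase, seeded 1 day before. Test compound in DMSO, diluted in assay buffer, added as a 5× solution. Calcium signal read on FLIPR from 10 s before addition. EC50 taken from concentration–response curves.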
# mouse GPR40 = mouse GPR40 (Mus musculus, UniProt Q76JU9); type: cell-based; settings: CHO cells, in words
# Chain of mouse GPR40 (Q76JU9 whole entry): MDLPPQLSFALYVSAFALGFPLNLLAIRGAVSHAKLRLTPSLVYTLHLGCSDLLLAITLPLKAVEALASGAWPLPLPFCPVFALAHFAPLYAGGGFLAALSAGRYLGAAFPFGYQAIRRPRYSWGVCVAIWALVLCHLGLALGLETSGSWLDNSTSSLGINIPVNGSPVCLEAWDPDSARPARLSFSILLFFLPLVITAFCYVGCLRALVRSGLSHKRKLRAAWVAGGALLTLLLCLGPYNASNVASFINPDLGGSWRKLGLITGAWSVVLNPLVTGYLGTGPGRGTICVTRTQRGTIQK
# How it was run: as §2
Compound,Activation of human GPR40 receptor (human GPR40),Activation of mouse GPR40 receptor (mouse GPR40),Promotion of glucose-dependent insulin secretion [1] [fold],Promotion of glucose-dependent insulin secretion [2] [fold],Effect on glucose excursion during IPGTT (wild-type C57BL/6 mice)
"CCCCCCCCCCCCCCCC(=O)O [palmitate, palmitic acid]",,,1.8 ± 0.5,2.4 ± 0.3,
"exendin-4: glucagon-like peptide 1 mimetic, positive control",,,,,completely prevented any glucose excursion
"CCCCCCCC/C=C\CCCCCCCC(=O)O [oleic C18:1, oleic acid]",,,1.2 ± 0.3,1.9 ± 0.4,

# Further lines, with some results ahead:
Activation of human GPR40 receptor (human GPR40),Activation of mouse GPR40 receptor (mouse GPR40),Compound,Promotion of glucose-dependent insulin secretion [1] [fold],Promotion of glucose-dependent insulin secretion [2] [fold],Effect on glucose excursion during IPGTT (wild-type C57BL/6 mice)
minimal activation,minimal activation,"CCCCC(=O)O [pentanoic C5:0, pentanoic acid]",,,
minimal activation,minimal activation,CCC(=O)O [propionic C3:0],,,
minimal activation,minimal activation,CCCC(=O)O [butyric C4:0],,,
